Test results: ChEMBL document CHEMBL1147241, “Cytotoxic constituents of Isodon rubescens var. lushiensis” (J Nat Prod, 2003)
Values after ≈ are worked out from the molar mass of the structure shown.

Test system: K562
Assay: Cytotoxicity against human K562 cells by MTT method
Format: functional, cell-based
Method in brief: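 Improved MTT assay on K562 human leukemia cells; cis-platinum as positive control. Optical density recorded as mean ± S; IC50 calculated from OD data.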

| SMILES | IC50 |
| --- | --- |
| C=C1C(=O)[C@]23C[C@H]1C[C@@H](O)[C@H]2[C@@]1(CCC[C@@]2(C)COC(=O)[C@H]21)COC3=O [LUDONGNIN A] | 0.25 µg/mL (≈ 0.694 µM) |
| CO[C@H]1OC[C@]2(C)CCC[C@]3(COC(=O)[C@@]45C[C@@H](CC[C@H]43)[C@@H](C)C5=O)[C@H]12 [LUDONGNIN I] | > 50 µg/mL |
| CO[C@@H]1OC[C@]2(C)CCC[C@]3(COC(=O)[C@@]45C[C@@H](CC[C@H]43)[C@@H](C)C5=O)[C@H]12 [LUDONGNIN F] | > 50 µg/mL |
| C=C1C(=O)[C@]23C[C@H]1C[C@@H](O)[C@H]2[C@@]1(CCC[C@@]2(C)CO[C@@H](OC)[C@H]21)COC3=O | 0.87 µg/mL (≈ 2.31 µM) |
| C=C1C(=O)[C@]23C[C@H]1CC[C@H]2[C@@]1(CCC[C@@]2(C)CO[C@@H](OC)[C@H]21)COC3=O [LUDONGNIN J] | 0.18 µg/mL (≈ 0.499 µM) |
| C[C@H]1C(=O)[C@]23C[C@H]1CC[C@H]2[C@@]1(CCC[C@@]2(C)COC(=O)[C@H]21)COC3=O [GUIDONGNIN B] | > 50 µg/mL |
| C=C1[C@@H]2C[C@@H](O)[C@H]3[C@@]4(CCC[C@@]5(C)COC(=O)[C@H]54)COC(=O)[C@]3(C2)[C@@H]1O [GUIDONGNIN A] | 0.3 µg/mL (≈ 0.828 µM) |
| C[C@H]1C(=O)[C@]23C[C@H]1C[C@@H](O)[C@H]2[C@@]1(CCC[C@@]2(C)COC(=O)[C@H]21)COC3=O [GUIDONGNIN C] | > 50 µg/mL |
| CO[C@H]1OC[C@]2(C)CCC[C@]3(COC(=O)[C@@]45C[C@@H](CC[C@H]43)[C@H](C)C5=O)[C@H]12 [LUDONGNIN H] | > 50 µg/mL |
| CO[C@@H]1OC[C@]2(C)CCC[C@]3(COC(=O)[C@@]45C[C@@H](CC[C@H]43)[C@H](C)C5=O)[C@H]12 [LUDONGNIN G] | > 50 µg/mL |
| C=C1C(=O)[C@]23C[C@H]1CC[C@H]2[C@]1(COC3=O)C2CC[C@@]3(C)COC(O2)[C@H]31 (some centres undefined) [SCULPONEATIN J] | 0.83 µg/mL (≈ 2.41 µM) |
| C=C1C(=O)[C@]23C[C@H]1C[C@@H](O)[C@H]2[C@@]1(CCC[C@@]2(C)CO[C@H](OC)[C@H]21)COC3=O [ANGUSTIFOLIN] | 0.23 µg/mL (≈ 0.611 µM) |

Test system: HeLa
Assay: Cytotoxicity against human HeLa cells by SRB method
Format: functional, cell-based
Method in brief: (§1)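 Sulforhodamine B (SRB) assay on CA liver cancer and HeLa cervical cancer cells; cis-platinum as positive control. Optical density recorded as mean ± S; IC50 calculated from OD data.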

| SMILES | IC50 |
| --- | --- |
| C=C1C(=O)[C@]23C[C@H]1CC[C@H]2[C@@]1(CCC[C@@]2(C)CO[C@@H](OC)[C@H]21)COC3=O [LUDONGNIN J] | 0.7 µg/mL (≈ 1.94 µM) |

Test system: not listed separately
Assay: Cytotoxicity against human CA cells by SRB method
Format: functional, cell-based
Method in brief: as §1

| SMILES | IC50 |
| --- | --- |
| C=C1C(=O)[C@]23C[C@H]1CC[C@H]2[C@@]1(CCC[C@@]2(C)CO[C@@H](OC)[C@H]21)COC3=O [LUDONGNIN J] | 0.09 µg/mL (≈ 0.25 µM) |
